Hits are enriched below; roughly 10% of the tested compounds scored in any of these assays.
PMI act hi M6P = activators of human phosphomannose isomerase at near-saturating mannose 6-phosphate. coupled PMI enzyme assay, resazurin fluorescence, 20 min; active compounds read high; 1 = untreated enzyme, 0 = substrate-free blank. activation factor at 20 µM. 0.34% of 190,000 active. AID 1216;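 active = activation factor of 2 or more at 20 µM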
Target sequence (P34949 whole entry, looked up): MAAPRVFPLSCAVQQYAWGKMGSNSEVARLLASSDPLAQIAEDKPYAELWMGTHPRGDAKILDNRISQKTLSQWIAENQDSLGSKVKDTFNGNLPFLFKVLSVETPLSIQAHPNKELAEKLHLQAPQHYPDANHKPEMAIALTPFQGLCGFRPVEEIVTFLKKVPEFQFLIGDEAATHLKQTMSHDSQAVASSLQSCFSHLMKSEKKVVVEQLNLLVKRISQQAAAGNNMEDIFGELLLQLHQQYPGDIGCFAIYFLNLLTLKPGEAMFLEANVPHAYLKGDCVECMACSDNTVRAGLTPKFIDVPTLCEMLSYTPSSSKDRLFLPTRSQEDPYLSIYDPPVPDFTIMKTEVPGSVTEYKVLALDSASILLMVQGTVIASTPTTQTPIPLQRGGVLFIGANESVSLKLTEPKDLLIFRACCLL
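Test system: human phosphomannose isomerase with PGI, G6PDH, diaphorase coupling enzymes; amount: 15 ng/mL PMI; incubation: enzyme reaction with compound 20 min at room temperature; technique: resorufin fluorescence (Ex 544/Em 590 nm) from resazurin via diaphorase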
WT yeast gro inh = growth inhibition of WT yeast, mitochondrial fusion screen | 2.1% of 190,000 active | inhibition, % at 10 µM | mitochondrial fusion phenotypic screen, WT strain; in the data active = inhibition above about 58%; tested in S. cerevisiae
L major viab = reduces viability of Leishmania major promastigotes | resazurin fluorescence viability | inhibition, % at 10 µM | 9% of 200,000 active | AID 1063; in the data active = inhibition above about 50%;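 also: promastigotes grown with compound for 44 hours at 28 °C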
PMI activator = activators of human phosphomannose isomerase. AID 1214. P34949. purified human PMI, coupled resazurin fluorescence, 20 min; active compounds read high; 1 = vehicle control, 0 substrate-free wells. activation factor at 20 µM. 0.005% of 190,000 active;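 active = activation factor of 2 or more at 20 µM, relative to plate controls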
Diaphorase act = activates diaphorase or chemically reduces, flagging diaphorase assay artifacts; Diaphorase/resazurin coupled assay, resorufin fluorescence, 16 min; active compounds read high; 1 = vehicle wells, 0 = NADH-free wells; activation factor at 20 µM; 0.005% of 190,000 active;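 active = diaphorase activity raised at least twofold by the compound at 20 µM; inactive = activation factor below 2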
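Material: purified diaphorase enzyme from Clostridium kluyveri / Medium: HEPES pH 7.4 buffer with MgCl2 and Tween 20 / Schedule: enzyme reaction of 16 min at room temperature / Measured by: resorufin fluorescence, excitation 544 nm, emission 590 nm / Evaluation: rise in resorufin formation, marking diaphorase activation or chemical reduction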
Each line names hits and unclear results; the compound was inactive in the other large screens.

Cc1nc(CN2CCN(C(=O)c3ccc(C(C)(C)C)cc3)CC2)cs1	none
CCOC(=O)C1=C(N)N(c2ccccc2)C2=C(C(=O)CCC2)C1c1cccnc1 (stereo not drawn)	L major viab 72
CCc1c(C)sc(NC(=O)Cn2nc(C(F)(F)F)c3c2CCCC3)c1C#N	none
O=C(NC1CCCC1)C(c1ccc(F)cc1)N(Cc1ccc(F)cc1)C(=O)CCl (stereo not drawn)	L major viab 100
COc1ccc(/C=C2\Sc3ccc(C(=O)N4CCc5ccccc5C4)cc3N(C)C2=O)cc1	none
N#Cc1ccc(Oc2ccc(NC(=O)C3CC=CCC3C(=O)O)cc2)cc1 (stereo not drawn)	none
CN1CCN(S(=O)(=O)c2ccc(NC(=S)NC(=O)c3ccccc3)cc2)CC1	none
COc1ccc(-c2cc3ccccc3n2CC(O)CN2CCC(C)CC2)cc1 (stereo not drawn)	L major viab 87
Cc1[nH]c2ccccc2c1SCC(=O)N1CCCc2ccccc21	L major viab 99
O=C(COC(=O)CN1C(=O)C2CCCCC2C1=O)Nc1ccc(S(=O)(=O)N2CCOCC2)cc1 (stereo not drawn)	L major viab 56.6
Cc1noc(/C=C/c2cccs2)c1S(=O)(=O)N1CCC(C(=O)NCCCN2CCC(C)CC2)CC1	L major viab 90
Cc1ccc(CN2CCN(Cc3cnc(N4CCOCC4)s3)CC2CCO)cc1 (stereo not drawn)	none
Cc1ccc(C(=O)c2c(C)oc3c2C(=O)C(=O)c2ccccc2-3)cc1	L major viab 100
O=C1C(Cl)=C(NCC2CCCO2)C(=O)N1c1cccc(Cl)c1Cl (stereo not drawn)	none
COc1ccccc1CNC(=O)C(=O)NCC(c1ccco1)N1CCOCC1 (stereo not drawn)	none
O=C1C2C3c4ccccc4C(c4ccccc43)C2C(=O)N1Cc1ccccn1 (stereo not drawn)	none
CCOc1ccc(CCNC(=O)C2=C(C)C(=O)OC23CCCCC3)cc1OCC	none
Cc1ccccc1N/C(=C(/C(Cl)=C(Cl)Cl)[N+](=O)[O-])n1nnc2ccccc21	PMI act hi M6P 2.2
CC1OC(Oc2ccc3ccc(=O)oc3c2-c2c(O)ccc3cc(Oc4ccc5ccc(=O)oc5c4)c(=O)oc23)C(O)C(O)C1O (stereo not drawn)	none
COCc1cc(=O)[nH]c(Nc2nc(C)c3ccccc3n2)n1	L major viab 79
Cc1ccc(-n2nnnc2-c2cnc(-c3cccnc3)nc2C(F)(F)F)cc1	none
CC(C)(C)c1ccc(-c2cn(-c3ccc(Br)cc3)c3[n+]2CCCS3)cc1	L major viab 100.4
COc1ccc(CC2(CO)CCN(CC3=CC[C@H]4C[C@@H]3C4(C)C)CC2)cc1	L major viab 82
COc1ccccc1NC(=O)COc1ccc(Br)cc1CO	none
COc1ccc(/C=C/C(O)=C2/C(=O)NC3(C)CC2c2ccccc2O3)c(OC)c1OC (stereo not drawn)	none
CC1CCN(S(=O)(=O)c2ccc3ncn(CC(=O)N4CCN(C)CC4)c(=O)c3c2)CC1	none
c1ccc2sc(NC3=NCN(CCN4CCOCC4)CN3)nc2c1	L major viab 84
COc1ccc2[nH]cc(CCNS(=O)(=O)c3ccccc3)c2c1	none
CC(C)NC(=S)NC(=O)/C=C/c1ccc(F)cc1	none
Oc1cccc(/C=N/Nc2ncnc3c2ncn3Cc2ccccc2)c1	L major viab 66
CC1=NN(C(=O)Cn2nc([N+](=O)[O-])c(Br)c2C)C(O)(C(F)(F)F)C1 (stereo not drawn)	none
CC1CCCCN1CC(O)COCCC12CC3CC(CC(C3)C1)C2 (stereo not drawn)	L major viab 94
Cc1c(C(=O)c2ccc([N+](=O)[O-])cc2)c(=O)n(C)c(=O)n1C	none
CCOC(=O)NCc1ccc(S(=O)(=O)Nc2c(C)cccc2C)cc1	none (no result: WT yeast gro inh)
CCC(C)c1ccc(NC(=S)NC2CCN(Cc3ccccc3)CC2)cc1 (stereo not drawn)	WT yeast gro inh 75, L major viab 87
CCCOc1ccc(/C=N/NC(=O)CSCc2ccc([N+](=O)[O-])cc2)cc1OCC	none
O=c1c(Cc2ccc(Cl)cc2Cl)c(O)ccn1CCCN1CCOCC1	none
CCOc1cc(NC(=S)Nc2ccccc2OC)c(OCC)cc1NC(=O)c1ccccc1C	L major viab 97
O/N=C/c1cccnc1Sc1ccccc1	none
Cc1onc(-c2ccccc2)c1C(=O)N/N=C/c1cc2c(cc1Cl)OCO2	L major viab 100
CC(C)C(=O)NC(c1cccs1)c1cc([N+](=O)[O-])c2cccnc2c1O (stereo not drawn)	none
O=C(OCC(=O)N1CCc2ccccc21)c1cncc(Br)c1	none
